ChEMBL document CHEMBL6071149, “Synthesis and photo-induced anticancer activity of new 2-phenylethenyl-1H-benzo[e]indole dyes” (Eur J Med Chem, 2024)
pEC50: −log10 of the molar value. Active and inactive are the calls of the source. No cut-off for these calls is given here.

Assays:
G-361 [1] = experiment: Induction of DNA fragmentation in human G361 cells at 0.5 uM by Comet assay; format: functional, cell-based
Summary of the method: (§1)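 G361 cells exposed at 0.5 µM and irradiated at indicated 414 nm doses. Cells trypsinized and embedded in 1 % LMP agarose on slides, lysed 1 h in buffer with 1 % Triton X. Cold electrophoresis solution for 40 min, then electrophoresis at 20 V, 350 mA for 20 min. Neutralised twice for 10 min, stained with SYBR Green 15 min. Percent DNA in comet head and tail scored.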

[2] = Cytotoxicity against ARN-8 cells-derived from human A375 cells pretreated for 4 hrs followed by light irradiation of 10 J/cm2 at 414 nm measured after 68 hrs by MTT assay; format: functional, cell-based; details: ARN-8 cell, light or radiation study
Summary of the method: (§2)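 Cells grown in phenol red-free DMEM with 10 % FBS, penicillin/streptomycin, 37 °C, 5 % CO₂. Compound added 24 h after plating and incubated 4 h. Irradiated cells received 414 nm LED light at 20 mW/cm², 10 J/cm², then were incubated 20 h or 68 h more. Dark plates were run in parallel without irradiation. MTT was added for 4 h, formazan dissolved in 10 % SDS, absorbance read at 570 nm. EC50 ± SD.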

ARN-8 cell [3] = experiment: Downregulation of p53 level in human ARN-8 cells-derived from human A375 cells at higher concentration pretreated for 4 hrs followed by light irradiation of 10 J/cm2 at 414 nm measured after 20 hrs by fluorescence based assay; format: functional; details: time 24.0 hrs
ARN-8 cell [4] = experiment: Induction of ROS production in human ARN-8 cells-derived from human A375 cells upto 4 uM treated for 4 hrs under dark condition by CM-H2DCFA probe based analysis; format: functional
Summary of the method: (§3)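 Cells loaded next day with 5 µM CM-H₂DCFDA for 30 min, then placed in prewarmed PBS with 5 mM glucose. Compound exposure 4 h, followed by 414 nm irradiation at 5 or 10 J/cm²; dark samples run in parallel. Fluorescence read immediately at 492/530 nm. NAC (5 mM) pretreatment for 10 min gave negative controls. RFU normalised to untreated dark control.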

G-361 [5] = experiment: Induction of oxidative stress in human G361 cells assessed as increase in HO-1 level upto 4 uM under dark condition by immunoblot analysis; format: functional, cell-based
[6] = Cytotoxicity against human ARN-8 cells-derived from human A375 cells under dark condition measured after 72 hrs by MTT assay; format: functional, cell-based; details: ARN-8 cell; summary of the method: as §2
[7] = Cytotoxicity against ARN-8 cells-derived from human A375 cells pretreated for 4 hrs followed by light irradiation of 10 J/cm2 at 414 nm measured after 20 hrs by MTT assay; format: functional, cell-based; details: ARN-8 cell, light or radiation study; summary of the method: as §2
[8] = (§4) Selectivity ratio of EC50 for human G361 cells under dark condition measured after 24 hrs by MTT assay to EC50 for human G361 cells pretreated for 4 hrs followed by light irradiation of 10 J/cm2 at 414 nm measured after 20 hrs by MTT assay; format: functional
Summary of the method: (§5)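 Ratio of dark EC50 to EC50 after 414 nm irradiation (10 J/cm²). MTT read-out; compound exposure 4 h before irradiation. Each dark value is paired with the matching post-irradiation incubation (20 h or 68 h).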

G-361 [9] = experiment: Induction of ROS production in human G361 cells pretreated for 4 hrs followed by light irradiation of 5 to 10 J/cm2 measured immediately by CM-H2DCFA probe based analysis; format: functional, cell-based; details: dose <= 4.0 µM; summary of the method: as §3
G-361 [10] = experiment: Cytotoxicity against human G361 cells under dark condition measured after 24 hrs by MTT assay; format: functional, cell-based; details: G-361, 24 h; summary of the method: as §2
[11] = as §4, with “ARN-8 cells-derived from human A375” for “G361”; format: functional, ARN-8 cell; summary of the method: as §5
[12] = Cytotoxicity against human BJ cells under dark condition measured after 72 hrs by MTT assay; format: toxicity, cell-based; summary of the method: as §2
ARN-8 cell [13] = experiment: Induction of apoptosis in human ARN-8 cells-derived from human A375 cells assessed as increase in cleaved PARP-1 level upto 4 uM pretreated for 4 hrs followed by light irradiation of 10 J/cm2 at 414 nm measured after 20 hrs by Western blot analysis; format: functional, cell-based; details: time 24.0 hrs
Summary of the method: (§6)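 Compound exposure 4 h, then 414 nm irradiation, then 20 h further incubation. Lysates made in RIPA buffer, separated by SDS-PAGE and blotted to nitrocellulose. Primary antibodies in TBS with 4 % BSA and 0.1 % Tween 20, incubated overnight. Peroxidase secondary antibody with chemiluminescent detection. GAPDH served as loading control.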

ARN-8 cell [14] = experiment: Upregulation of Mcl-1 level in human ARN-8 cells-derived from human A375 cells upto 4 uM pretreated for 4 hrs followed by light irradiation of 10 J/cm2 at 414 nm measured after 20 hrs by Western blot analysis; format: functional, cell-based; details: time 24.0 hrs; summary of the method: as §6
G-361 [15] = experiment: (§7) Induction of ROS production in human G361 cells assessed as increase in hydroxyl radical production upto 4 uM pretreated for 4 hrs followed by replacement of medium containing probe without compound for 30 mins and subsequent light irradiation of 5 to 10 J/cm2 measured immediately by DHR-123 probe based analysis; format: functional, cell-based
Summary of the method: (§8)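 Compound exposure 4 h, then medium replaced with PBS containing 5 µM DHR123 probe for 30 min. Probe removed, cells in PBS irradiated at 5 or 10 J/cm², dark samples in parallel. Fluorescence read immediately at 490/525 nm.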

[16] = Selectivity ratio of EC50 for human BJ cells under dark condition measured after 72 hrs by MTT assay to EC50 for human G361 cells pretreated for 4 hrs followed by light irradiation of 10 J/cm2 at 414 nm measured after 68 hrs by MTT assay; format: functional; summary of the method: as §5
G-361 [17] = experiment: Induction of apoptosis in human G361 cells assessed as increase in cleaved PARP-1 level upto 4 uM pretreated for 4 hrs followed by light irradiation of 10 J/cm2 at 414 nm measured after 20 hrs by Western blot analysis; format: functional, cell-based; details: time 24.0 hrs; summary of the method: as §6
G-361 [18] = experiment: Cytotoxicity against human G361 cells under dark condition measured after 72 hrs by MTT assay; format: functional, cell-based; details: G-361, 72 h; summary of the method: as §2
G-361 [19] = experiment: Cytotoxicity against human G361 cells pretreated for 4 hrs followed by light irradiation of 10 J/cm2 at 414 nm measured after 68 hrs by MTT assay; format: functional, cell-based; details: G-361, light or radiation study; summary of the method: as §2
G-361 [20] = experiment: Induction of DNA fragmentation in human G361 cells at 0.5 uM pretreated with compound followed by light irradiation of 10 J/cm2 at 414 nm by Comet assay; format: functional, cell-based; summary of the method: as §1
ARN-8 cell [21] = experiment: Induction of ROS production in human ARN-8 cells-derived from human A375 cells upto 4 uM pretreated for 4 hrs followed by light irradiation of 5 to 10 J/cm2 measured immediately in presence of N-acetylcysteine by CM-H2DCFA probe based analysis; format: functional; summary of the method: as §3
ARN-8 cell [22] = experiment: Induction of cell cycle arrest in human ARN-8 cells-derived from human A375 cells assessed as cell accumulation at G2/M phase at 0.5 to 1 uM pretreated for 4 hrs followed by light irradiation of upto 10 J/cm2 at 414 nm measured after 20 hrs by flow cytometry; format: functional, cell-based; details: dose 0.5-1 µM, time 24.0 hrs
Summary of the method: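 Compound exposure 4 h (0.5 or 1 µM), then irradiation at increasing blue-light doses, then 20 h further incubation. Cells stained with propidium iodide; DNA content measured by flow cytometry with a 488 nm laser. Cell-cycle and subG1 distributions analysed.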

ARN-8 cell [23] = experiment: as §7, with “ARN-8 cells-derived from human A375” for “G361”, “singlet oxygen level” for “hydroxyl radical production”; format: functional; summary of the method: as §8

COc1ccc(/C=C/C2=Nc3ccc4ccccc4c3C2(C)C)cc1[N+](=O)[O-]
Activity (G-361 [1]): inactive | pEC50 [2]: 6.70 | Activity (ARN-8 cell [3]): Active | Activity (ARN-8 cell [4]): inactive | Activity (G-361 [5]): Active | pEC50 [6]: 5.14 | pEC50 [7]: 6.30 | Ratio EC50 [8]: >=15 | Activity (G-361 [9]): Dose-Dependent Effect | pEC50 (G-361 [10]): 5.05 | Ratio EC50 [11]: >=15 | EC50 at 72 h [12]: 8.3 µM | Activity (ARN-8 cell [13]): Active | Activity (ARN-8 cell [14]): Active | Activity (G-361 [15]): Active | Ratio EC50 [16]: >40 | Activity (G-361 [17]): Active | pEC50 (G-361 [18]): 5.25 | pEC50 (G-361 [19]): 6.70 | Activity (G-361 [20]): Active | Activity (ARN-8 cell [21]): inactive | Activity (ARN-8 cell [22]): Active | Activity (ARN-8 cell [23]): inactive
